Screening results: PubChem, Broad Institute
ARNT TACC3 PPI: disruptors of human ARNT/TACC3 interaction; Q9Y6A5; actives 0.66% (n = 390,000); AID 623870; AlphaScreen His-ARNT PAS-B/GST-TACC3 binding, luminescence; TACC3 fragment carries E629A point mutation; inhibition, % at 9.99 µM;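 active = mean inhibition of replicates at least 50% and at least half of replicates each reaching 50%; inconclusive = half or more replicates reach 50% but mean below 50%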;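 also: 0% = complete ARNT plus TACC3 wells and 100% = ARNT alone without TACC3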
SR-BI DiI-HDL act: activators of SR-BI mediated HDL lipid uptake; CHO ldlA[mSR-BI] cells, DiI-HDL uptake fluorescence, 3 h; 100 = double the neutral-control signal; activation, % at 12.5 µM; actives 0.096% (n = 320,000); AID 504775;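 active = mean replicate activation of at least 60% and every replicate at or above 60%; inconclusive = mean or all-replicate condition met, but not both; inactive = mean below 60% and not all replicates reaching 60%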;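 also: 0% = median plate neutral-control signal and 100% = twice that signal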
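System: LDL receptor-deficient CHO ldlA cells overexpressing murine SR-BI | Timing: 3 h uptake period with compound, 37 °C | Medium: HEPES-buffered (25 mM, pH 7.4) F12 plus 0.5% BSA | Dosing: Single-point compound dose | Signal: Bottom-read fluorescence, 550/595 nm | Read-out: Retained DiI signal reflecting DiI-HDL uptake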
SR-BI DiI inh: inhibitors of mouse SR-BI mediated HDL lipid uptake; ldlA[mSR-BI] CHO cells, DiI-HDL uptake fluorescence, 3 h; inhibition, % at 12.5 µM; Q61009; actives 0.96% (n = 320,000);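 active = mean replicate inhibition of at least 70% and a set share of replicates each scoring 70 or more; inconclusive = meets just one of the two criteria; inactive = fails both criteria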;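 also: 0% = median of neutral control wells and 100% = median of positive control wells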
Target sequence (Q61009 whole entry, looked up): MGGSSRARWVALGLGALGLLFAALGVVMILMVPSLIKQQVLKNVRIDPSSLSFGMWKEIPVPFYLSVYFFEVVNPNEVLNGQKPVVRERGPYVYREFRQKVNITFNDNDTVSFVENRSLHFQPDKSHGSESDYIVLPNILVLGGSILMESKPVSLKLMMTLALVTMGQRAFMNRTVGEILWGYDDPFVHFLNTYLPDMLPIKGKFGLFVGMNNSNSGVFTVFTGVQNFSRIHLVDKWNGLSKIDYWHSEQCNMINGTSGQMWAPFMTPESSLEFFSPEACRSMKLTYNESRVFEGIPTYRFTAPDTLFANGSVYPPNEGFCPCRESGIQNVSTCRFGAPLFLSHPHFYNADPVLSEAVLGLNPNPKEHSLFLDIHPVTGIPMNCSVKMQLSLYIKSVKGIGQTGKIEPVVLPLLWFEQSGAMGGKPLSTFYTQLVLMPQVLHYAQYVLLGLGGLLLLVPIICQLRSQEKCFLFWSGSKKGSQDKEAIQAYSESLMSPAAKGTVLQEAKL
miR-122 sensor: miR-122 inhibition in Huh7 cells; Huh7 miR-122 Renilla luciferase sensor, 48 h; neutral wells = 0, positive control = 100; activation (reporter increase), % at 12.5 µM; actives 0.3% (n = 340,000);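 active = mean replicate activation score at least 90 and every replicate individually at or above 90; inconclusive = only one of the two criteria met; inactive = neither criterion met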;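 also: higher luciferase means less miR-122 activity so hits act as miR-122 inhibitors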
CAL PDZ FP-1: inhibitors of human CAL PDZ peptide binding; Q9HD26; purified CAL PDZ, TMR-peptide fluorescence polarization, 1 h; inhibition, % at 24.9 µM; actives 0.92% (n = 300,000);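 active = mean inhibition of at least 30% with at least half of replicates also reaching 30%; inconclusive = no clear call, values can overlap the other calls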;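 also: 0% = DMSO neutral control and 100% = excess unlabeled competitor peptide PRC23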
CAL PDZ FP-2: human CAL PDZ-peptide interaction inhibition; Q9HD26; purified CAL PDZ, TMR-peptide fluorescence polarization, 1 h; inhibition, % at 20 µM; actives 0.02% (n = 330,000); AID 504414;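 active = highest replicate inhibition of at least 40%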;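 also: plate controls were DMSO neutral control wells for no effect and unlabeled competitor peptide control wells for full effect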
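Control set: unlabelled peptide and DMSO controls / Material: purified CerCALP PDZ construct / Timing: 1 h incubation at room temperature before polarization reading / Doses: 20 µM, one dose / Detection: fluorescence polarization (mP)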
* = called active by the depositor; ? = inconclusive; nt = no result given; + = active, no number; [ ] = remark or other dose. Most compounds without a hit are left out; they make up all but 2.1% or so of the library.

SMILES	ARNT TACC3 PPI	SR-BI DiI-HDL act	SR-BI DiI inh	miR-122 sensor	CAL PDZ FP-1	CAL PDZ FP-2
C[C@H](CO)N1C[C@H](C)[C@@H](CN(C)S(=O)(=O)c2ccc(Cl)cc2)Oc2ccc(NC(=O)CCN3CCOCC3)cc2CC1=O	-0.6	nt	nt	4.4[16.7 µM]	nt	nt
C[C@@H]1CCCCO[C@@H](CN(C)Cc2ccncc2)[C@H](C)CN([C@@H](C)CO)C(=O)c2cc(NC(=O)Nc3ccc4c(c3)OCO4)ccc2O1	11.1	nt	nt	13.4[16.7 µM]	nt	nt
O=C(C[C@@H]1CC[C@H]2NC[C@H](O)COC[C@@H]2O1)NCc1ccc(Oc2ccccc2)cc1	2.6	nt	nt	2.5[16.7 µM]	nt	nt
Cc1cc(C(=O)N2CCc3ccccc32)n(-c2ccccc2)n1	-3.2	6.1	-6.1	115.3*	-3.9	-1.2
COc1ccc(/C=C(/NC(=O)c2ccccc2)C(=O)N/N=C/c2sccc2C)cc1	-14.5	-78.2	78.2*	nt	-0.2	0.0
CCC(=O)N(C)C[C@@H]1Oc2cc(-c3cccc(OC)c3)ccc2S(=O)(=O)N([C@H](C)CO)C[C@H]1C	-10.1	nt	nt	-0.8[16.7 µM]	nt	nt
CN(C)C(CNC(=O)c1cccc(S(=O)(=O)Nc2ccccc2Cl)c1)c1ccco1 (stereo not drawn)	-6.0	12.2	-12.2	5.6	32.4*	-0.4
COc1ccccc1-n1cnc2c(c1=O)c1nc3ccccc3nc1n2-c1ccc(C)cc1	nt	1.3	-1.3	nt	-1.8	-1.6
C[C@@H]1CCCCO[C@@H](CN(C)C(=O)CCC(F)(F)F)[C@@H](C)CN([C@H](C)CO)C(=O)c2cc(NC(=O)c3ccncc3)ccc2O1	-4.2	nt	nt	12.8[16.7 µM]	nt	nt
COc1ccc(Cl)cc1NC(=O)CN(C)CC(=O)Nc1ccccc1N1CCOCC1	-4.0	-77.8	77.8*	nt	-4.9	-2.3
O=C(Nc1ccc(S(=O)(=O)NC2CCCCC2)cc1)c1ccco1	-4.0	-18.9	18.9	68.8	0.0	-2.5
NC(=S)NN=C1C2CC3CC(C2)CC1C3	-2.3	-78.5	78.5*	nt	nt	-0.7
CSCC(C)N1CCC(n2nccc2NC(=O)CCCc2ccccc2)CC1 (stereo not drawn)	5.5	4.0	-4.0	-0.5	0.0	-2.3
CCc1ccc(-c2cc(C(=O)NCc3ccccn3)c3ccccc3n2)cc1	-10.6	-36.5	36.5	148.4*	-4.3	-3.3
COc1cccc(CNC(=O)C[C@H]2C=C[C@H](NC(=O)C3CCOCC3)[C@H](CO)O2)c1	2.6	nt	nt	nt	nt	nt
COc1ccc(CC(NC(C)=O)C(=O)NC2CCN(C(=O)c3ccc([N+](=O)[O-])cc3)CC2)cc1OC (stereo not drawn)	-3.8	6.1	-6.1	-9.5	76.6*	16.3
COc1ccc(CN2C(=O)C(C)Nc3ncnc(N4CCOCC4)c32)cc1 (stereo not drawn)	0.6	-3.7	3.7	6.3	-1.9	-0.6
COc1ccc(Cl)cc1NC(=O)CN(C)Cc1cccs1	-7.9	-71.6	71.6*	-1.1	-1.4	-3.2
CCOc1ccc2cc(S(=O)(=O)N3CCCCC3)ccc2c1	-3.7	11.7	-11.7	8.6	60.3*	-0.1
CO[C@H]1CN(C)C(=O)c2cc(NC(=O)C3CC3)ccc2OC[C@H](C)N(C(=O)CN(C)C)C[C@@H]1C	-4.5	nt	nt	-0.4[16.7 µM]	nt	nt
O=C(C[C@H]1CC[C@@H]2[C@H](COC[C@@H](O)CN2Cc2nccs2)O1)NCc1ccc(F)cc1	-7.6	nt	nt	-1.8[16.7 µM]	nt	nt
COc1ccc(OC)c(/C=N/N2CCN(c3ccc(Cl)cc3)CC2)c1	-13.5	148.3*	-148.3	-2.7	0.2	-0.7
Cc1cc(S(=O)(=O)NCCc2ccccc2)c(C)s1	-5.2	30.0	-30.0	226.0*	0.3	-0.2
CCOc1cc(-c2nc(-c3ccccc3OC)no2)cc(OCC)c1OCC	-6.3	-80.3	80.3*	-5.4	0.7	-2.0
Cc1c(C(=O)Nc2ccccc2)sc2nc(-c3ccccc3)cn12	1.9	-76.6	76.6*	-0.2	-1.6	-6.5
SMILES	ARNT TACC3 PPI	SR-BI DiI-HDL act	SR-BI DiI inh	miR-122 sensor	CAL PDZ FP-1	CAL PDZ FP-2
COc1ccc(/C=N/Nc2nc3ccccc3o2)cc1O	44.3*	nt	18.5	0.2	-0.4	-1.3
C[C@H](CO)N1C[C@H](C)[C@H](CN(C)Cc2ccc(C(=O)Nc3ccccc3N)cc2)Oc2ccc(NS(=O)(=O)c3ccc(F)cc3)cc2CC1=O	-3.3	nt	nt	162.0*[16.7 µM]	nt	nt
CCCC(=O)Nc1ccc2c(c1)C(=O)N(C)[C@@H]1CC[C@H](CC(=O)NCC(F)(F)F)O[C@@H]1CO2	nt	nt	nt	-6.7[16.7 µM]	nt	nt
CN(C)c1ccc2c(c1)[C@@H]1C[C@@H](CC(=O)NCc3ccc(-c4ccccc4)cc3)O[C@H](CO)[C@@H]1O2	5.6	nt	nt	-3.8[16.7 µM]	nt	nt
O=C(NCCN1CCOCC1)c1cc(-c2ccc(Br)cc2)on1	-14.1	-2.3	2.3	-3.0	nt	-2.3
O=C(Nc1ccccc1Cl)c1ccc2c(c1)N(Cc1ccc(F)cc1)C(=O)CS2=O (stereo not drawn)	-1.4	-82.2	82.2*	-0.5	0.2	-0.4
CCOC(=O)/C=C/c1ccc2c(c1)S(=O)(=O)N(c1cccc(OC)c1)[C@H]2CC(=O)OCC	-3.1	-83.2	83.2*	-1.3	1.6	0.6
O=C(NC12CC3CC(CC(C3)C1)C2)c1ccc(-c2ccccc2Cl)o1	+	-11.2	11.2	0.8	-3.8	-2.9
COc1ccc(C(C)NC(=O)c2ccncc2)cc1OC (stereo not drawn)	-4.0	12.6	-12.6	0.2	75.7*	-0.1
C=CCCC(=O)Nc1nc(C)c(-c2csc(Nc3cc(Cl)ccc3OC)n2)s1	-4.9	-86.9	86.9*	-2.8	2.6	-0.4
CN(C)CC(=O)N[C@H]1CC[C@@H](CC(=O)NCc2ccc(Cl)cc2)O[C@@H]1CO	-20.9	nt	nt	nt	nt	nt
CN(C(=O)CSc1cn(CC(=O)N2CCOCC2)c2ccccc12)c1ccccc1	-5.7	4.9	-4.9	-4.3	34.7*	-0.7
O=C(O)c1ccccc1C(=O)Nc1ccccc1	-13.3	-3.8	3.8	-14.2	0.5	-0.7
CCn1c(C)nc2cc(C(=O)NN=C(C)c3ccc(C#N)cc3)ccc21	22.3	-17.9	17.9	nt	-5.0	-2.9
Cc1ccc(OC(C)C(=O)Nc2ccncc2)cc1 (stereo not drawn)	-1.7	7.7	-7.7	-5.3	nt	0.4
C[C@@H]1CN([C@@H](C)CO)C(=O)c2cc(NC(=O)c3ccncc3)ccc2O[C@@H]1CN(C)S(=O)(=O)c1ccc(Cl)cc1	0.1	nt	nt	51.2[16.7 µM]	nt	nt
